Measured values reported in ChEMBL document CHEMBL4251599, “Synthesis and biological evaluation of coumarin derivatives containing imidazole skeleton as potential antibacterial agents” (Eur J Med Chem, 2018).
Values after ≈ are worked out from the molar mass of the structure shown. Each block holds one molecule with its values, some of them ahead of it.

What was measured:
Type in all cases: functional
[1] = system: Flavobacterium columnare; test: Antibacterial activity against Flavobacterium columnare FC-G1 after 24 hrs by two fold serial dilution method; conditions: FC-G1, 24 h
In short: (§1)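 Broth two-fold serial dilution per CLSI, in nutrient broth. Inoculum from 24 h cultures at 28 ± 1 °C, adjusted in saline to 1×10^7-2×10^7 cfu/mL, then diluted to 1×10^5-2×10^5 cfu/mL. Test range 256 down to 0.50 µM and lower. Tubes held 24 h at 28 ± 1 °C. MIC read visually. Enrofloxacin and norfloxacin served as standards.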

[2] = system: Escherichia coli; test: Antibacterial activity against Escherichia coli ATCC 35150 after 24 hrs by two fold serial dilution method; conditions: ATCC 35150, 24 h; in short: as §1
[3] = system: Streptococcus agalactiae; test: Antibacterial activity against Streptococcus agalactiae WB1445 after 24 hrs by two fold serial dilution method; conditions: WB1445, 24 h; in short: as §1
[4] = system: Staphylococcus aureus; test: Antibacterial activity against Staphylococcus aureus ATCC 29213 after 24 hrs by two fold serial dilution method; conditions: ATCC 29213, 24 h; in short: as §1
[5] = system: Flavobacterium columnare; test: Bactericidal activity against Flavobacterium columnare FC-G1 incubated for 24 hrs followed by re-plating on nutrient agar and measured after overnight incubation by two fold serial dilution method; conditions: FC-G1, 24 h
In short: (§2)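 After the MIC read, 100 µl from every tube without visible growth was spread on nutrient agar lacking compound. Plates were incubated overnight at 28 ± 1 °C. MBC was taken as the lowest concentration killing >99.9% of the initial population, seen as no growth on agar.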

[6] = system: Escherichia coli; test: Bactericidal activity against Escherichia coli ATCC 35150 incubated for 24 hrs followed by re-plating on nutrient agar and measured after overnight incubation by two fold serial dilution method; conditions: ATCC 35150, 24 h; in short: as §2
[7] = system: Streptococcus agalactiae; test: Bactericidal activity against Streptococcus agalactiae WB1445 incubated for 24 hrs followed by re-plating on nutrient agar and measured after overnight incubation by two fold serial dilution method; conditions: WB1445, 24 h; in short: as §2
[8] = system: Staphylococcus aureus; test: Bactericidal activity against Staphylococcus aureus ATCC 29213 incubated for 24 hrs followed by re-plating on nutrient agar and measured after overnight incubation by two fold serial dilution method; conditions: ATCC 29213, 24 h; in short: as §2

Compound: O=c1ccc2ccc(OCCn3ccnc3)cc2o1
- MIC [1]: > 256 µM
- MIC [2]: 128 µM (≈ 32.8 µg/mL)
- MIC [3]: > 256 µM
- MIC [4]: > 256 µM
- MBC [5]: > 256 µM
- MBC [6]: 256 µM (≈ 65.6 µg/mL)
- MBC [7]: > 256 µM
- MBC [8]: > 256 µM

Compound: O=c1ccc2ccc(OCCCCCCn3ccnc3-c3ccccc3)cc2o1
- MIC [1]: > 256 µM
- MIC [2]: > 256 µM
- MIC [3]: > 256 µM
- MIC [4]: > 256 µM
- MBC [5]: > 256 µM
- MBC [6]: > 256 µM
- MBC [7]: > 256 µM
- MBC [8]: > 256 µM

Compound: O=c1ccc2ccc(OCCCCCCCCn3cccn3)cc2o1
- MIC [1]: > 256 µM
- MIC [3]: > 256 µM
- MBC [5]: > 256 µM
- MBC [7]: > 256 µM

Compound: O=c1ccc2ccc(OCCBr)cc2o1
- MIC [1]: > 256 µM
- MIC [2]: > 256 µM
- MIC [3]: > 256 µM
- MIC [4]: > 256 µM
- MBC [5]: > 256 µM
- MBC [6]: > 256 µM
- MBC [7]: > 256 µM
- MBC [8]: > 256 µM

Compound: Cc1cn(CCOc2ccc3ccc(=O)oc3c2)cn1
- MIC [1]: > 256 µM
- MIC [2]: 16 µM (≈ 4.32 µg/mL)
- MIC [3]: > 256 µM
- MIC [4]: > 256 µM
- MBC [5]: > 256 µM
- MBC [6]: 64 µM (≈ 17.3 µg/mL)
- MBC [7]: > 256 µM
- MBC [8]: > 256 µM

Compound: O=c1ccc2ccc(OCCn3ccnc3-c3ccccc3)cc2o1
- MIC [1]: > 256 µM
- MIC [2]: 128 µM (≈ 42.5 µg/mL)
- MIC [3]: > 256 µM
- MIC [4]: > 256 µM
- MBC [5]: > 256 µM
- MBC [6]: 512 µM (≈ 170 µg/mL)
- MBC [7]: > 256 µM
- MBC [8]: > 256 µM

Compound: Cc1nccn1CCOc1ccc2ccc(=O)oc2c1
- MIC [1]: > 256 µM
- MIC [2]: 64 µM (≈ 17.3 µg/mL)
- MIC [3]: > 256 µM
- MIC [4]: > 256 µM
- MBC [5]: > 256 µM
- MBC [6]: 256 µM (≈ 69.2 µg/mL)
- MBC [7]: > 256 µM
- MBC [8]: > 256 µM

Compound: O=c1ccc2ccc(OCCn3cnc4ccccc43)cc2o1
- MIC [1]: > 256 µM
- MIC [2]: 128 µM (≈ 39.2 µg/mL)
- MIC [3]: > 256 µM
- MIC [4]: 64 µM (≈ 19.6 µg/mL)
- MBC [5]: > 256 µM
- MBC [6]: 256 µM (≈ 78.4 µg/mL)
- MBC [7]: > 256 µM
- MBC [8]: 256 µM (≈ 78.4 µg/mL)

Compound: O=c1ccc2ccc(OCCCCCCn3cnc4ccccc43)cc2o1
- MIC [1]: 32 µM (≈ 11.6 µg/mL)
- MIC [2]: > 256 µM
- MIC [3]: 32 µM (≈ 11.6 µg/mL)
- MIC [4]: 32 µM (≈ 11.6 µg/mL)
- MBC [5]: 128 µM (≈ 46.4 µg/mL)
- MBC [6]: > 256 µM
- MBC [7]: 128 µM (≈ 46.4 µg/mL)
- MBC [8]: 256 µM (≈ 92.8 µg/mL)

Compound: Cc1cc(=O)oc2cc(OCCCCCCCCn3ccnc3)ccc12
- MIC [1]: 4 µM (≈ 1.42 µg/mL)
- MIC [2]: > 256 µM
- MIC [3]: 8 µM (≈ 2.84 µg/mL)
- MIC [4]: 64 µM (≈ 22.7 µg/mL)
- MBC [5]: 16 µM (≈ 5.67 µg/mL)
- MBC [6]: > 256 µM
- MBC [7]: 16 µM (≈ 5.67 µg/mL)
- MBC [8]: 256 µM (≈ 90.7 µg/mL)

Compound: Cc1cn(CCCCCCCCOc2ccc3c(C)cc(=O)oc3c2)cn1
- MIC [1]: 8 µM (≈ 2.95 µg/mL)
- MIC [2]: > 256 µM
- MIC [3]: 8 µM (≈ 2.95 µg/mL)
- MIC [4]: 32 µM (≈ 11.8 µg/mL)
- MBC [5]: 16 µM (≈ 5.9 µg/mL)
- MBC [6]: > 256 µM
- MBC [7]: 32 µM (≈ 11.8 µg/mL)
- MBC [8]: 256 µM (≈ 94.3 µg/mL)

Compound: Cc1cn(CCCCOc2ccc3ccc(=O)oc3c2)cn1
- MIC [1]: > 256 µM
- MIC [2]: 16 µM (≈ 4.77 µg/mL)
- MIC [3]: > 256 µM
- MIC [4]: > 256 µM
- MBC [5]: > 256 µM
- MBC [6]: 32 µM (≈ 9.55 µg/mL)
- MBC [7]: > 256 µM
- MBC [8]: > 256 µM

Compound: O=c1ccc2ccc(OCCCCCCCCn3cnc4ccccc43)cc2o1
- MIC [1]: 8 µM (≈ 3.12 µg/mL)
- MIC [2]: > 256 µM
- MIC [3]: 256 µM (≈ 100 µg/mL)
- MIC [4]: 32 µM (≈ 12.5 µg/mL)
- MBC [5]: 32 µM (≈ 12.5 µg/mL)
- MBC [6]: > 256 µM
- MBC [7]: 512 µM (≈ 200 µg/mL)
- MBC [8]: 128 µM (≈ 50 µg/mL)

Compound: O=c1ccc2ccc(OCCCCn3ccnc3-c3ccccc3)cc2o1
- MIC [1]: > 256 µM
- MIC [2]: 32 µM (≈ 11.5 µg/mL)
- MIC [3]: > 256 µM
- MIC [4]: > 256 µM
- MBC [5]: > 256 µM
- MBC [6]: 128 µM (≈ 46.1 µg/mL)
- MBC [7]: > 256 µM
- MBC [8]: > 256 µM

Compound: O=c1ccc2ccc(OCCCCCCCCN3CCCCC3)cc2o1
- MIC [1]: > 256 µM
- MIC [3]: > 256 µM
- MBC [5]: > 256 µM
- MBC [7]: > 256 µM

Compound: O=c1ccc2ccc(OCCCCn3cnc4ccccc43)cc2o1
- MIC [1]: > 256 µM
- MIC [2]: 8 µM (≈ 2.68 µg/mL)
- MIC [3]: > 256 µM
- MIC [4]: 32 µM (≈ 10.7 µg/mL)
- MBC [5]: > 256 µM
- MBC [6]: 64 µM (≈ 21.4 µg/mL)
- MBC [7]: > 256 µM
- MBC [8]: 256 µM (≈ 85.6 µg/mL)

Compound: NCCCCCCCCOc1ccc2ccc(=O)oc2c1
- MIC [1]: > 256 µM
- MIC [3]: > 256 µM
- MBC [5]: > 256 µM
- MBC [7]: > 256 µM

The next lines start with results.

- MIC [1]: 4 µM (≈ 1.47 µg/mL)
- MIC [2]: > 256 µM
- MIC [3]: 16 µM (≈ 5.9 µg/mL)
- MIC [4]: 64 µM (≈ 23.6 µg/mL)
Compound: Cc1cc(=O)oc2cc(OCCCCCCCCn3ccnc3C)ccc12
- MBC [5]: 8 µM (≈ 2.95 µg/mL)
- MBC [6]: > 256 µM
- MBC [7]: 16 µM (≈ 5.9 µg/mL)
- MBC [8]: 256 µM (≈ 94.3 µg/mL)

- MIC [1]: 64 µM (≈ 20 µg/mL)
- MIC [2]: 32 µM (≈ 10 µg/mL)
- MIC [3]: > 256 µM
- MIC [4]: 64 µM (≈ 20 µg/mL)
Compound: O=c1ccc2ccc(OCCCCCCn3ccnc3)cc2o1
- MBC [5]: 128 µM (≈ 40 µg/mL)
- MBC [6]: 64 µM (≈ 20 µg/mL)
- MBC [7]: > 256 µM
- MBC [8]: 64 µM (≈ 20 µg/mL)

- MIC [1]: > 256 µM
- MIC [2]: > 256 µM
- MIC [3]: > 256 µM
- MIC [4]: > 256 µM
Compound: O=c1ccc2ccc(OCCCCBr)cc2o1
- MBC [5]: > 256 µM
- MBC [6]: > 256 µM
- MBC [7]: > 256 µM
- MBC [8]: > 256 µM

- MIC [1]: > 256 µM
- MIC [2]: > 256 µM
- MIC [3]: > 256 µM
- MIC [4]: > 256 µM
Compound: O=c1ccc2ccc(OCCCCCCCCCCBr)cc2o1
- MBC [5]: > 256 µM
- MBC [6]: > 256 µM
- MBC [7]: > 256 µM
- MBC [8]: > 256 µM

- MIC [1]: > 256 µM
- MIC [2]: 128 µM (≈ 36.4 µg/mL)
- MIC [3]: > 256 µM
- MIC [4]: 64 µM (≈ 18.2 µg/mL)
Compound: O=c1ccc2ccc(OCCCCn3ccnc3)cc2o1
- MBC [5]: > 256 µM
- MBC [6]: 256 µM (≈ 72.8 µg/mL)
- MBC [7]: > 256 µM
- MBC [8]: 256 µM (≈ 72.8 µg/mL)

- MIC [1]: > 256 µM
- MIC [3]: > 256 µM
Compound: O=c1ccc2ccc(OCCCCCCCCN3CCNCC3)cc2o1
- MBC [5]: > 256 µM
- MBC [7]: > 256 µM

- MIC [1]: > 256 µM
- MIC [2]: > 256 µM
- MIC [3]: > 256 µM
- MIC [4]: > 256 µM
Compound: O=c1ccc2ccc(OCCCCCCCCn3ccnc3-c3ccccc3)cc2o1
- MBC [5]: > 256 µM
- MBC [6]: > 256 µM
- MBC [7]: > 256 µM
- MBC [8]: > 256 µM

- MIC [1]: > 256 µM
- MIC [2]: > 256 µM
- MIC [3]: > 256 µM
- MIC [4]: > 256 µM
Compound: O=c1ccc2ccc(OCCCCCCCCBr)cc2o1
- MBC [5]: > 256 µM
- MBC [6]: > 256 µM
- MBC [7]: > 256 µM
- MBC [8]: > 256 µM

- MIC [1]: > 256 µM
- MIC [2]: > 256 µM
- MIC [3]: > 256 µM
- MIC [4]: > 256 µM
Compound: Cc1cc(=O)oc2cc(OCCCCCCCCBr)ccc12
- MBC [5]: > 256 µM
- MBC [6]: > 256 µM
- MBC [7]: > 256 µM
- MBC [8]: > 256 µM

- MIC [1]: > 256 µM
- MIC [2]: > 256 µM
- MIC [3]: > 256 µM
- MIC [4]: > 256 µM
Compound: O=c1ccc2ccc(OCCCCCCBr)cc2o1
- MBC [5]: > 256 µM
- MBC [6]: > 256 µM
- MBC [7]: > 256 µM
- MBC [8]: > 256 µM
